Test results reported in ChEMBL document CHEMBL3407336, “Discovery of 1H-pyrazol-3(2H)-ones as potent and selective inhibitors of protein kinase R-like endoplasmic reticulum kinase (PERK)” (J Med Chem, 2015).

Key:
[1] = Intrinsic clearance in rat microsomes; format: ADME, Microsome
[2] = AUC in Sprague-Dawley rat at 2 mg/kg, po compound dosed in 1% Tween 80/99% OraPlus; format: ADME, organism-based; parameters: dose 2 mg/kg, route oral; conditions: plasma
How it was run: (§1)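 PK in male Sprague-Dawley rats or male CD-1 mice. For iv, 1 mg/kg was given as a DMSO solution. For po, compound was given as a solution in the vehicle and at the dose named in each line, with MsOH-acidified vehicles at pH 2.0.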

[3] = Oral bioavailability in Sprague-Dawley rat at 2 mg/kg compound dosed in 1% Tween 80/99% OraPlus; format: ADME, organism-based; conditions: in vivo; how it was run: as §1
[4] = Clearance in Sprague-Dawley rat at 1 mg/kg, iv; format: ADME, organism-based; parameters: dose 1 mg/kg, route intravenous; conditions: in vivo; how it was run: as §1
[5] = Volume of distribution at steady state in Sprague-Dawley rat at 1 mg/kg, iv; format: ADME, organism-based; parameters: dose 1 mg/kg, route intravenous; conditions: in vivo, read-out: Vdss; how it was run: as §1
[6] = Mean residence time in Sprague-Dawley rat at 1 mg/kg, iv; format: ADME, organism-based; parameters: dose 1 mg/kg, route intravenous; conditions: in vivo; how it was run: as §1
[7] = Oral bioavailability in Sprague-Dawley rat at 2.5 mg/kg compound dosed in 1% Tween 80/2% HPMC/97% H2O with MsOH at pH 2; format: ADME, organism-based; conditions: in vivo; how it was run: as §1
[8] = AUC in Sprague-Dawley rat at 2.5 mg/kg, po compound dosed in 1% Tween 80/2% HPMC/97% H2O with MsOH at pH 2; format: ADME, organism-based; parameters: dose 2.5 mg/kg, route oral; conditions: plasma; how it was run: as §1
[9] = Oral bioavailability in Sprague-Dawley rat at 2.5 mg/kg compound dosed in 1% Pluronic F68/1% HPMC/15% Captisol/83% H2O with MsOH at pH 2; format: ADME, organism-based; conditions: in vivo; how it was run: as §1
[10] = AUC in Sprague-Dawley rat at 2.5 mg/kg, po compound dosed in 1% Pluronic F68/1% HPMC/15% Captisol/83% H2O with MsOH at pH 2; format: ADME, organism-based; parameters: dose 2.5 mg/kg, route oral; conditions: plasma; how it was run: as §1
[11] = AUC in CD1 mouse at 2.5 mg/kg, po compound dosed in 1% Pluronic F68/1% HPMC/15% Captisol/83% H2O with MsOH at pH 2; format: ADME, organism-based; parameters: dose 2.5 mg/kg, route oral; conditions: plasma; how it was run: as §1
Mus musculus [12] = experiment: Volume of distribution at steady state in CD1 mouse at 1 mg/kg, iv; format: ADME, organism-based; parameters: dose 1 mg/kg, route intravenous; conditions: in vivo; how it was run: as §1
Mus musculus [13] = experiment: Mean residence time in CD1 mouse at 1 mg/kg, iv; format: ADME, organism-based; parameters: dose 1 mg/kg, route intravenous; conditions: in vivo; how it was run: as §1
[14] = Oral bioavailability in CD1 mouse at 2.5 mg/kg compound dosed in 1% Pluronic F68/1% HPMC/15% Captisol/83% H2O with MsOH at pH 2; format: ADME, organism-based; conditions: in vivo; how it was run: as §1

clearance [4] [L/h/kg] | Vd [5] [L/kg] | MRT [6] [h] | bioavailability [9] [%] | AUC [10] [µM·h] | SMILES | other results
 |  |  |  |  | CNc1ncc2cc(-c3c(C)ccc(C(=O)c4c(-c5ccccc5)n(C)n(-c5ccccc5)c4=O)c3N)ccc2n1 | microsomal CLint [1]: 29 µL/min/mg
0.07 | 0.73 | 10.4 |  |  | COc1cc2nccc(Oc3ccc(NC(=O)c4c(-c5ccccc5)n(C)n(-c5ccccc5)c4=O)nc3)c2cc1OC | AUC [2]: 20.2 µM·h; bioavailability [3]: 50%
 |  |  |  |  | CNc1ncc2cc(-c3cc(C(=O)c4c(-c5ccccc5)n(C)n(-c5ccccc5)c4=O)ccc3C)ccc2n1 | microsomal CLint [1]: 497 µL/min/mg
1 | 0.56 | 0.5 |  |  | CNc1ncc2cc(-c3cc(C(=O)c4c(-c5ccccc5)n(C)n(-c5ccccc5)c4=O)ccc3N)ccc2n1 | bioavailability [7]: 18%; AUC [8]: 0.8 µM·h
 |  |  |  |  | CNc1ncc2cc(-c3cc(C(=O)c4c(-c5ccccc5)n(C)n(-c5ccccc5)c4=O)ccc3Cl)ccc2n1 | microsomal CLint [1]: 167 µL/min/mg
0.57 | 2.2 | 3.9 | 48 | 3.8 | CNc1ncc2c(F)c(-c3c(C)ccc(C(=O)c4c(-c5ccccc5)n(C)n(-c5ccccc5)c4=O)c3N)ccc2n1 | 
0.5 | 2.7 | 5.5 | 49 | 3.7 | CNc1ncc2c(Cl)c(-c3c(C)ccc(C(=O)c4c(-c5ccccc5)n(C)n(-c5ccccc5)c4=O)c3N)ccc2n1 | 
2.2 | 2.6 | 1.4 | 69 | 1.2 | Cc1ncc2cc(-c3c(C)ccc(C(=O)c4c(-c5ccccc5)n(C)n(-c5ccccc5)c4=O)c3N)ccc2n1 | 
1.4 | 3.1 | 2.2 | 3 | 0.1 | Cc1nc2ccc(-c3c(C)ccc(C(=O)c4c(-c5ccccc5)n(C)n(-c5ccccc5)c4=O)c3N)cc2s1 | 
0.64 | 2 | 3.1 | 35 | 2.5 | CNc1nc2ccc(-c3c(C)ccc(C(=O)c4c(-c5ccccc5)n(C)n(-c5ccccc5)c4=O)c3N)cc2s1 | 
3 | 6.5 | 2.2 | 67 | 1 | Cc1ccc(C(=O)c2c(-c3ccccc3)n(C)n(-c3ccccc3)c2=O)c(N)c1-c1ccc2nc(N)sc2c1 | 
0.94 | 5 | 5.3 | 76 | 3.4 | Cc1ccc(C(=O)c2c(-c3ccccc3)n(C)n(-c3ccccc3)c2=O)c(N)c1-c1ccc2nc(C(F)F)sc2c1 | 
0.75 | 8.1 | 10.8 | 83 | 3.2 | Cc1ccc(C(=O)c2c(-c3ccccc3)n(C)n(-c3ccccc3)c2=O)c(N)c1-c1ccc2nc(C(F)(F)F)sc2c1 | 
1.6 | 3.6 | 2.3 | 55 | 1.4 | Cc1ccc2cc(-c3c(C)ccc(C(=O)c4c(-c5ccccc5)n(C)n(-c5ccccc5)c4=O)c3N)ccc2n1 | AUC [11]: 8.8 µM·h; Vdss (Mus musculus [12]): 1.2 L/kg; MRT (Mus musculus [13]): 5 h; bioavailability [14]: 46%
0.1 | 1.2 | 11.9 | 98 | 23.6 | Cc1nc(N)c2c(-c3ccc4c(c3)CCN4C(=O)Cc3cc(F)cc(C(F)(F)F)c3)cn(C)c2n1 | 
